Data set [1] relates to Mycobacterium tuberculosis. Put plainly: Antimycobacterial activity against Mycobacterium tuberculosis H37Rv after 7 days by MABA assay. In kind it is functional. Conditions: 168 h. The method, boiled down: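 M. tuberculosis H37Rv in 7H9-S medium with OADC, adjusted to McFarland No. 1 and diluted 1:20 for inoculum. Drugs were diluted in 7H9-S at four-fold the highest final concentration, then serially two-fold diluted in plates alongside drug-free growth and sterile controls. Alamar blue microplate read-out.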
A general note: Resazurin is reduced to fluorescent resorufin, in cell work by metabolically active cells.

In a further data set the test system is Staphylococcus aureus. Briefly: Inhibition of Staphylococcus aureus GyrB.
For the next data set, the system named is Escherichia coli. Put plainly: Inhibition of Escherichia coli DNA gyrase.
The nature of data set [2]: Cytotoxicity against mouse RAW264.7 cells at 50 uM after 72 hrs by MTT assay. In kind it is cell-based. Particulars: read-out: INH. Summed up: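 RAW 264.7 cells were exposed to compounds for 72 h. Viability was scored by cellular MTT conversion to formazan.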
(Tetrazolium dyes change colour on reduction, which living cells bring about.)

A further data set addresses DNA gyrase subunit B (Mycobacterium smegmatis, UniProt P0C559). Briefly: Inhibition of Mycobacterium smegmatis GyrB ATPase activity expressed in Escherichia coli BL21 (DE3) after 2 hrs. Also noted: species or system Mycolicibacterium smegmatis.
In data set [3] the target is DNA gyrase subunit A/DNA gyrase subunit B (Mycobacterium tuberculosis (strain ATCC 25618 / H37Rv), UniProt P9WG45+P9WG47). Briefly: Inhibition of Mycobacterium tuberculosis DNA gyrase super coiling activity of relaxed pBR322 using ethidium bromide staining by agarose gel electrophoresis.

Each structure is given as a SMILES string. In brackets after ≈: the same amount, converted by molar mass. Activity calls are given as the source filed them. The calls are words filed in the database; no cut-off is given here. Where only a bound is given, the exact number is not on record here.

As usually defined, the MIC is the lowest concentration found to suppress growth. Broadly, the IC50 is the concentration needed to halve the response being measured. Read a high IC50 as weaker potency in that assay.

DNA gyrase subunit B, sequence (P0C559 whole entry): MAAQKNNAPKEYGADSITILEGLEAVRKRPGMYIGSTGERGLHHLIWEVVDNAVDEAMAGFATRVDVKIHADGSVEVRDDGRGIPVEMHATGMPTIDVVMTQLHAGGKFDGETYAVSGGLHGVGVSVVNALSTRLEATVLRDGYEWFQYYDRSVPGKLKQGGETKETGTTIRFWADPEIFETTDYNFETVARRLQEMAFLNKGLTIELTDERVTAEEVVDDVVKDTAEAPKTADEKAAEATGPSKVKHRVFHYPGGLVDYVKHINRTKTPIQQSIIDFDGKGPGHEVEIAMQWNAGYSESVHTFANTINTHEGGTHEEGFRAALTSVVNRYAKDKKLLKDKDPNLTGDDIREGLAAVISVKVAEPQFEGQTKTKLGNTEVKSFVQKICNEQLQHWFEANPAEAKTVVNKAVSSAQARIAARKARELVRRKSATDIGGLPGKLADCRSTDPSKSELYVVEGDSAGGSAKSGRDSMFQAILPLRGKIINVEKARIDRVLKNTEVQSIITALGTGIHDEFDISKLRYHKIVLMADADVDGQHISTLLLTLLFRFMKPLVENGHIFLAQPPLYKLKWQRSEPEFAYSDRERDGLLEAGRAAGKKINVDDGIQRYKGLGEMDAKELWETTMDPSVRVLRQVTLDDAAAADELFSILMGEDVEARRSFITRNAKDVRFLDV
DNA gyrase subunit A/DNA gyrase subunit B, sequence (P9WG45 whole entry): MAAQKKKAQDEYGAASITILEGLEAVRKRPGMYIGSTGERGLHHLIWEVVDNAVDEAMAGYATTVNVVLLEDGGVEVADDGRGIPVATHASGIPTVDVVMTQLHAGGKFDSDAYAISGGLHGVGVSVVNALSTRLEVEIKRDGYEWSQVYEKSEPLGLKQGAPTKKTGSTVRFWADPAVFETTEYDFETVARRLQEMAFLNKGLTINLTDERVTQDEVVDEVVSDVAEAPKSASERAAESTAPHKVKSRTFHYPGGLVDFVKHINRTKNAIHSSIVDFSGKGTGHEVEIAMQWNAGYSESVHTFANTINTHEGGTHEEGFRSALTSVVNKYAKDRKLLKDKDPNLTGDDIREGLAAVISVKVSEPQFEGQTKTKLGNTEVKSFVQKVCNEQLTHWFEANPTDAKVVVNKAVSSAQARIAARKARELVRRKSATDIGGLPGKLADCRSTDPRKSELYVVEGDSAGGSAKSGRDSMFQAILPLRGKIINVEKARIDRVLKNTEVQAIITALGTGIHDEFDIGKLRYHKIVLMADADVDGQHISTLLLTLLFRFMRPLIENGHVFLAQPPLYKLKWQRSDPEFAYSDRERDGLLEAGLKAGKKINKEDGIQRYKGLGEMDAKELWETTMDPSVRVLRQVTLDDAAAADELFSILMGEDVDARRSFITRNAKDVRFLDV
DNA gyrase subunit A/DNA gyrase subunit B, sequence (P9WG47 whole entry): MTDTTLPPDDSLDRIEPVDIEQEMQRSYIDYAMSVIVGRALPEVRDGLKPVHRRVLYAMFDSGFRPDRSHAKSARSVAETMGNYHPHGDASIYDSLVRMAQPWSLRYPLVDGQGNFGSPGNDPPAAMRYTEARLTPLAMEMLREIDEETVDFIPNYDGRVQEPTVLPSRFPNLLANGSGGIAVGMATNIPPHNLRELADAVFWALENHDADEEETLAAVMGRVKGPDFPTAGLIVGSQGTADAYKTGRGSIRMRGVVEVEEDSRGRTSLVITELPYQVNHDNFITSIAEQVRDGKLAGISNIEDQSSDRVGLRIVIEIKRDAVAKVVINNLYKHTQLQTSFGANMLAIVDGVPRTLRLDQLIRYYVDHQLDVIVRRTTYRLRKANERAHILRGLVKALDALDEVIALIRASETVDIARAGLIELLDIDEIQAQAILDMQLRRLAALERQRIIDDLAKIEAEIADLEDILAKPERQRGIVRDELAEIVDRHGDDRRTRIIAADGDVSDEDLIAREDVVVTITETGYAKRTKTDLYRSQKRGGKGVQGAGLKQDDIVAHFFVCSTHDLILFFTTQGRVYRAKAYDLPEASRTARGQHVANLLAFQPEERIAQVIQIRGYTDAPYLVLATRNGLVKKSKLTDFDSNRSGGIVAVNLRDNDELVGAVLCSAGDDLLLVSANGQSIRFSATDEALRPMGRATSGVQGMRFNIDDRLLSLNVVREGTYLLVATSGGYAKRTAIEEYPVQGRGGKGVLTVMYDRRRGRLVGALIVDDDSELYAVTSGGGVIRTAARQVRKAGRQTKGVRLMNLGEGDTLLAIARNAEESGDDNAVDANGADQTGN

`CO[C@@H]1[C@@H](OC(N)=O)[C@@H](O)[C@H](Oc2ccc3c(O)c(NC(=O)c4ccc(O)c(CC=C(C)C)c4)c(=O)oc3c2C)OC1(C)C` [NOVOBIOCIN]: the minimum inhibitory concentration (MIC) in data set [1] was greater than 200 µM. The inhibition result with Staphylococcus aureus and in the data set with Escherichia coli was “inactive” throughout.
The compound `CCOC(=O)c1sc(-c2ccccc2)nc1N1CCC(NCc2ccc(Cl)c(Cl)c2)CC1` showed an MIC in data set [1] greater than 102 µM. In addition, the cytotoxicity at 72 h, 50 µM in data set [2] was determined as 18.1%.
Regarding `CCOC(=O)c1sc(-c2ccccn2)nc1N1CCC(NCc2ccc(OCc3ccccc3)cc2)CC1`, inhibition of growth in data set [1] (MIC) required 47.3 µM (≈ 25 µg/mL). For the same compound, in data set [2], the cytotoxicity at 72 h, 50 µM worked out at 12.8%.
`CCOC(=O)c1sc(-c2ccccc2)nc1N1CCC(NCc2ccc(OC)cc2)CC1` showed an MIC in data set [1] greater than 111 µM. The cytotoxicity at 72 h, 50 µM in data set [2] amounted to 8.4%.
Compound `CCOC(=O)c1sc(-c2ccncc2)nc1N1CCC(NCc2ccc(OC)cc2)CC1` had a minimum inhibitory concentration (MIC) in data set [1] of 110 µM (≈ 50 µg/mL). The cytotoxicity at 72 h, 50 µM in data set [2] came out at 16.1%.
On to `CCOC(=O)c1sc(-c2ccncc2)nc1N1CCC(NCc2ccc(Cl)cc2Cl)CC1`, for which the MIC in data set [1] was 25.4 µM (≈ 12.5 µg/mL). The cytotoxicity at 72 h, 50 µM in data set [2] was found to be 18.4%. In addition, the inhibition entry in the data set with Staphylococcus aureus is “inactive”. This compound displayed an IC50 at DNA gyrase subunit B of 27.1 µM.
In the case of `CCOC(=O)c1sc(-c2ccccn2)nc1N1CCC(NCc2ccc(Cl)c(Cl)c2)CC1`, in data set [1], the MIC is greater than 102 µM. In data set [2], the cytotoxicity at 72 h, 50 µM was 30.1%.
In data set [1], `CCOC(=O)c1sc(-c2ccncc2)nc1N1CCC(NCc2ccc(Cl)c(Cl)c2)CC1` showed an MIC of 102 µM (≈ 50 µg/mL). Moreover, in data set [2], the cytotoxicity at 72 h, 50 µM amounted to 32.2%.
`CCOC(=O)c1sc(-c2ccccc2)nc1N1CCC(NCc2cccc(C(F)(F)F)c2)CC1`: inhibition of growth in data set [1] (MIC) required 102 µM (≈ 50 µg/mL). Moreover, the cytotoxicity at 72 h, 50 µM in data set [2] was 28.1%. Also, the inhibition result with Staphylococcus aureus is “inactive”. Half-maximal inhibition against DNA gyrase subunit B (IC50) was put at 26.9 µM.
`CCOC(=O)c1sc(-c2ccncc2)nc1N1CCC(NCc2ccc(C(F)(F)F)cc2)CC1` showed an MIC in data set [1] of 102 µM (≈ 50 µg/mL). In data set [2], the cytotoxicity at 72 h, 50 µM came out at 18.1%.
Take `CCOC(=O)c1sc(-c2ccccc2)nc1N1CCC(NCc2ccc(Cl)cc2Cl)CC1`: in data set [1], inhibition of growth (MIC) required 51 µM (≈ 25 µg/mL). Further, the cytotoxicity at 72 h, 50 µM in data set [2] is 9.43%.
In turn, `CCOC(=O)c1sc(-c2ccccn2)nc1N1CCC(NCc2ccc(F)cc2)CC1` yielded an MIC in data set [1] of 28.4 µM (≈ 12.5 µg/mL). In data set [2], the cytotoxicity at 72 h, 50 µM was determined as 12.6%.
`CCOC(=O)c1sc(-c2ccccc2)nc1N1CCC(NCc2ccc(OCc3ccccc3)cc2)CC1` came in with an MIC in data set [1] of 47.4 µM (≈ 25 µg/mL). For the same compound, in data set [2], the cytotoxicity at 72 h, 50 µM turned out to be 18.4%.
In data set [1], `CCOC(=O)c1sc(-c2ccncc2)nc1N1CCC(NCc2cccc(C(F)(F)F)c2)CC1` showed an MIC of 51 µM (≈ 25 µg/mL). For the same compound, the cytotoxicity at 72 h, 50 µM in data set [2] was determined as 14.3%.
The compound `CCOC(=O)c1sc(-c2ccccc2)nc1N1CCC(NCc2ccccc2)CC1` displayed an MIC in data set [1] of 119 µM (≈ 50 µg/mL). In addition, in data set [2], the cytotoxicity at 72 h, 50 µM was 11.7%.
Regarding `CCOC(=O)c1sc(-c2ccccn2)nc1N1CCC(NCc2ccc(OC)cc2)CC1`, the lowest concentration to inhibit growth in data set [1] (MIC) was 55.2 µM (≈ 25 µg/mL). The cytotoxicity at 72 h, 50 µM in data set [2] amounted to 4.62%.
`CCOC(=O)c1sc(-c2ccccc2)nc1N1CCC(NCc2ccc(F)cc2)CC1` registered a minimal inhibitory concentration (MIC) in data set [1] of 28.4 µM (≈ 12.5 µg/mL). Further, the IC50 in data set [3] turned out to be 27.1 µM; on DNA gyrase subunit B, 24 µM. The cytotoxicity at 72 h, 50 µM in data set [2] came to 6.23%. Further, the inhibition result with Staphylococcus aureus and in the data set on Escherichia coli was “inactive” throughout.
For the compound `CCOC(=O)c1sc(-c2ccncc2)nc1N1CCC(NCc2ccccc2)CC1`, it took 59.2 µM (≈ 25 µg/mL) to inhibit growth in data set [1] (MIC). In data set [2], the cytotoxicity at 72 h, 50 µM is 10.8%.
For `CCOC(=O)c1sc(-c2ccncc2)nc1N1CCC(NCc2ccc(OCc3ccccc3)cc2)CC1` the same measures were 47.3 µM (≈ 25 µg/mL) and 8.04%.
For `CCOC(=O)c1sc(-c2ccccc2)nc1N1CCC(NCc2ccc(C(F)(F)F)cc2)CC1` the same measures were 102 µM (≈ 50 µg/mL) and 22.7%.
With `CCOC(=O)c1sc(-c2ccccn2)nc1N1CCC(NCc2cccc(C(F)(F)F)c2)CC1`, in data set [1], 25.5 µM (≈ 12.5 µg/mL) was the least that counted as inhibitory (MIC). Also, the cytotoxicity at 72 h, 50 µM in data set [2] came out at 19.2%. Also, the inhibition entry with Staphylococcus aureus is “inactive”. Further, inhibition against DNA gyrase subunit B was half-maximal at 29.1 µM (IC50).
In data set [1], `CCOC(=O)c1sc(-c2ccccn2)nc1N1CCC(NCc2ccccc2)CC1` yielded an MIC of 59.2 µM (≈ 25 µg/mL). In addition, the cytotoxicity at 72 h, 50 µM in data set [2] was determined as 14.6%.
With `CCOC(=O)c1sc(-c2ccncc2)nc1N1CCC(NCc2ccc(F)cc2)CC1`, in data set [1], inhibition of growth (MIC) required 56.8 µM (≈ 25 µg/mL). Also, in data set [2], the cytotoxicity at 72 h, 50 µM is 17.4%.
In turn, `CCOC(=O)c1sc(-c2ccccn2)nc1N1CCC(NCc2ccc(C(F)(F)F)cc2)CC1` had an MIC in data set [1] of 51 µM (≈ 25 µg/mL). Further, in data set [2], the cytotoxicity at 72 h, 50 µM was determined as 14.6%.
As for `CCOC(=O)c1sc(-c2ccccn2)nc1N1CCC(NCc2ccc(Cl)cc2Cl)CC1`, it took 50.9 µM (≈ 25 µg/mL) to inhibit growth in data set [1] (MIC). In addition, in data set [2], the cytotoxicity at 72 h, 50 µM stood at 18.6%.
